Screens (PubChem BioAssay)
A selection: hits, their analogues and other compounds. The true share with any hit is near 2.2%.
PMI activator – activators of human PMI, primary screen, biochemical, fluorescence intensity, near-Km mannose 6-phosphate | 0.005% of 190,000 active | activation factor at 20 µM | purified human PMI, coupled resazurin fluorescence, 20 min; active compounds read high; 1 = vehicle control, 0 substrate-free wells | Mannose-6-phosphate isomerase (Homo sapiens), P34949;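 active = activation factor of 2 or more at 20 µM, relative to plate controls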
ROMK primary – ROMK potassium channel modulators, primary screen, cell-based, thallium flux, MLSMR library; 2% of 130,000 active; B-score at 10 µM; AID 1918, 2009; Tet-inducible ROMK, thallium flux fluorescence; actives lie on both sides; ATP-sensitive inward rectifier potassium channel 1 (Homo sapiens), P48048;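 active = signal ratio slope over the read window, or its plate-corrected B-score, at least 3 SD from the plate mean, either direction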;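 note: B-score of the F/F0 ratio slope over 7 to 12 s after thallium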
Target sequence (P48048 whole entry, looked up): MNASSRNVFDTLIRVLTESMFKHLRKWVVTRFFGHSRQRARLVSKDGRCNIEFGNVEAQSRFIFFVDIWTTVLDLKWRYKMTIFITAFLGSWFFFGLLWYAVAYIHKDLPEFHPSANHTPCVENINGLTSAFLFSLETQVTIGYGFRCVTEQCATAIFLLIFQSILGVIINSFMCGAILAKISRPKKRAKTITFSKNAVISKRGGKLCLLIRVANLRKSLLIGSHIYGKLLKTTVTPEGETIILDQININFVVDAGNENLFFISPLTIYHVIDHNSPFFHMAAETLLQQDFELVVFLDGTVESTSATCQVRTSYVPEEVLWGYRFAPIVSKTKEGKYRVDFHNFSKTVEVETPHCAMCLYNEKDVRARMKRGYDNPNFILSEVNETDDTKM
Diaph act CS – compounds boosting diaphorase resazurin reduction – biochemical, uHTS, resorufin fluorescence, counter-screen for diaphorase-coupled primary assays, primary screen; Diaphorase/resazurin coupled assay, 16 min; active compounds read high; 1 = vehicle wells, 0 = NADH-free wells; activation factor at 20 µM; 0.005% of 190,000 active;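 active = diaphorase activity raised at least twofold by the compound at 20 µM; inactive = activation factor below 2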
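Test system: Clostridium kluyveri diaphorase, purified enzyme. Buffer or medium: 50 mM HEPES pH 7.4 buffer plus MgCl2 and Tween 20. Also added: 0.114 mM NADH and 0.1 mM resazurin, final amounts. Dosing: compound 20 µM once, DMSO 1%. Schedule: 16 min enzyme reaction, ambient temperature. Detection: fluorescence of resorufin, 544 nm excitation, 590 nm emission.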
PMI act hi M6P – human PMI activators, high substrate, primary screen, biochemical, fluorescence intensity, near-saturating mannose 6-phosphate; coupled PMI enzyme assay, resazurin fluorescence, 20 min; active compounds read high; 1 = untreated enzyme, 0 = substrate-free blank; Mannose-6-phosphate isomerase (Homo sapiens), P34949; activation factor at 20 µM; 0.34% of 190,000 active; AID 1216, 2008;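 active = activation factor of 2 or more at 20 µM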
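Material: human phosphomannose isomerase with PGI, G6PDH, diaphorase coupling enzymes / Reagent: Man-6-P substrate 1.0 mM / Dosing: single compound dose of 20 µM, 1% DMSO final / Incubation: enzyme reaction with compound 20 min at room temperature / Signal: resorufin fluorescence (Ex 544/Em 590 nm) from resazurin via diaphorase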
Diaphorase inh – diaphorase inhibitors and chemical oxidizers, primary screen, counter-screen for diaphorase-coupled primary assays, biochemical, uHTS, resorufin fluorescence; diaphorase resazurin-to-resorufin fluorescence, NADH, 16 min; bacterial (C. kluyveri) enzyme, not human; inhibition, % at 20 µM; 0.69% of 190,000 active; AID 1217, 2008;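 active = primary screen inhibition at 20 µM above a set limit, cut at about 50% in these data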
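Test system: diaphorase enzyme from Clostridium kluyveri; amount: diaphorase at 0.14 U/mL in enzyme working solution; detection: fluorescence of resorufin formed from resazurin, Ex 544/Em 590 nm; times: reaction incubation of 16 min at room temperature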
G6PDH CS – L. mesenteroides G6PDH inhibitors, counter-screen for G6PDH-coupled screening assays, biochemical, Leuconostoc mesenteroides enzyme. inhibition, % at 5 µM. Purified L. mesenteroides G6PDH, diaphorase/resazurin coupled fluorescence, 45 min. 0.12% of 200,000 active; in the data active = inhibition above about 50%
ROMK retest – ROMK channel modulator hit retest, confirmation, cell-based, thallium flux, duplicate, resupplied hits | shares compounds with ROMK primary | fluorescence ratio; active compounds read low | normalized thallium flux (F/F0 slope) at 10 µM | 54% of 3,000 active | AID 1917, 2009;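 active = Flux at 10 µM at least 3 SD below or above vehicle control mean in one or both replicates; inconclusive = no clear call, values can overlap the other calls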
A number is an active result; i = inactive; ? = inconclusive; nt = no result shown.

SMILES | PMI activator | ROMK primary | Diaph act CS | PMI act hi M6P | Diaphorase inh | G6PDH CS | ROMK retest
Cn1c(=O)c2c(ncn2Cc2ccc(Cl)c(Cl)c2)n(C)c1=O | i | -2.1 | i | i | i | i | ?
CN1C(=O)/C(=C/C=C2\SCCN2C)SC1=S | i | -3 | i | i | i | i | 0.057
CCOCC(=O)Nc1cc(C)on1 | i | i | i | i | i | i | nt
Cn1c(N)c(C(=O)COC(=O)c2cccnc2Cl)c(=O)n(C)c1=O | i | nt | i | i | i | i | i
O=C(Cc1cccc2ccccc12)N/N=C/c1ccncc1 | i | -6.6 | i | i | i | i | i
CC1=CC(C)(C)[N+](C)(C)c2ccc(C)cc21 | i | i | i | i | i | i | nt
CCCN1C(=O)/C(=C\C=C2\N(CC)c3ccccc3C2(C)C)SC1=S | i | -7.5 | i | i | i | i | 0.053
O=C(O)c1ccc(Cn2cnc3scc(-c4ccccc4)c3c2=O)cc1 | i | -6 | i | i | i | i | 0.055
COc1ccc(N2CCCn3c2nc2c3c(=O)n(Cc3ccc(C)cc3)c(=O)n2C)c(OC)c1 | i | i | i | i | i | i | nt
OCC1(CCOc2ccccc2)CCN(C2Cc3ccccc3C2)CC1 | i | -3 | i | i | i | i | 0.058
Cc1ccc(-c2ccnc3nc(-n4cccc4)nn23)o1 | i | i | i | i | i | i | nt
Clc1ccc(OCCSc2ncccn2)c(Br)c1 | i | i | i | i | i | i | nt
Cc1ccc(NC(=S)NNC(=S)Nc2ccc(C)cc2C)cc1 | i | 5.3 | i | i | i | i | i
CCOC(=O)C1CCN(C(=O)Nc2ccc3c(c2)nc(C)n3C)CC1 | i | i | i | i | i | i | nt
N#C/C(=C\c1ccc(N2CCOCC2)o1)C(=O)NC1CCCCC1 | nt | nt | nt | nt | nt | nt | 0.035
CCOc1ccc(-c2nn(-c3ccccc3)cc2/C=C2\SC(=S)N(C3CCS(=O)(=O)C3)C2=O)cc1 (centres undefined) | i | -5.4 | i | i | i | i | 0.049
CC1CC(C)CN(C(=O)CCc2ccccc2)C1 (centres undefined) | i | i | i | i | i | i | nt
CCOC(=O)CSc1nnc(-c2cc(OC)c(OC)c(OC)c2)o1 | i | i | i | i | i | i | nt
O=C(NC1CCCCC1)C(c1cccnc1)N(C(=O)CCl)c1cccc(Cl)c1 (centres undefined) | i | -3.3 | i | i | i | i | 0.051
Cc1csc(NC(=O)c2cc(-c3ccccc3)nc3ccccc23)n1 | i | nt | i | i | i | i | i
CC(=O)c1ccc(N2CCN(C(=O)COc3ccc(F)cc3)CC2)c(F)c1 | i | -2.8 | i | i | i | i | 0.061
Cn1c(N2CCOCC2)nc2c1c(=O)n(Cc1ccc(Cl)c(Cl)c1)c(=O)n2C | i | -3.7 | i | i | i | i | 0.068
CC1CCCN(c2nc3ccccc3nc2C(C#N)S(=O)(=O)c2cccs2)C1 (centres undefined) | i | -4.5 | i | i | i | i | 0.059
CC(NCCC(c1ccccc1)c1ccccc1)c1ccccc1 (centres undefined) | i | -6.16 | i | i | i | i | 0.046
O=C(NCc1ccccc1)NC(O)C(Cl)(Cl)Cl (centres undefined) | i | i | i | i | i | i | nt
SMILES | PMI activator | ROMK primary | Diaph act CS | PMI act hi M6P | Diaphorase inh | G6PDH CS | ROMK retest
Cc1ccc(OCCNc2cc(N3CCN(CCO)CC3)ccc2[N+](=O)[O-])cc1C | i | i | i | i | i | i | nt
CCn1c(SCC(=O)Nc2cc(S(=O)(=O)N3CCOCC3)ccc2OC)nnc1-c1ccncc1 | i | i | i | i | i | i | nt
CCOC(=O)c1[nH]c2ccc(OC)cc2c1C | i | i | i | i | i | i | nt
Cc1ccc(S(=O)(=O)NC2CCOC(C)(C)C2)cc1 (centres undefined) | i | nt | i | i | i | i | nt
Cc1nc2ccc(NC(=O)N3CCCCC3)cc2nc1C | i | i | i | i | i | i | nt
O=C(Nc1ccc2c(c1)OCCO2)c1ccc(Br)c(S(=O)(=O)N2CCOCC2)c1 | i | i | i | i | i | i | nt
O=C1CSC(c2cn(-c3ccccc3)nc2-c2cc3ccccc3o2)N1Cc1ccccc1 (centres undefined) | i | i | i | i | i | i | nt
CC(C)(C)n1nc(C2CC2)cc1NC(=O)Nc1ccc(Cl)cc1 | nt | nt | nt | nt | nt | nt | i
CCOc1ccc(C(=O)/C=C/Nc2ccc(S(=O)(=O)Nc3onc(C)c3C)cc2)cc1 | i | 2.7 | i | i | i | i | i
CC1CCCCN1C(=O)Cn1cc(/C=C2/C(=O)Nc3ccccc32)c2ccccc21 (centres undefined) | i | nt | i | i | i | i | i
CCc1ccc(/C=C2\Oc3c(ccc(O)c3CN3CCN(CCO)CC3)C2=O)cc1 | nt | nt | nt | nt | nt | nt | 0.049
CN(C)C(=O)/C(=C\c1ccc(-c2cccc([N+](=O)[O-])c2)o1)NC(=O)c1ccccc1 | i | i | i | i | i | i | nt
CC(=O)NCC1CCCN(Cc2cn(-c3ccccc3F)nc2-c2cc(C)sc2C)C1 (centres undefined) | i | i | i | i | i | i | nt
CCN(CC)CCCNc1nc(-c2ccccc2)nc2ccccc12 | i | i | i | i | i | i | nt
COc1cccc(-n2c(=O)c3c(C)c(C(=O)N(C)C)sc3n(CC(=O)NCC3CCCO3)c2=O)c1 (centres undefined) | i | i | i | i | i | i | nt
COc1cc(/C=C2\SC(c3ccccc3)=NC2=O)cc(Cl)c1O | i | 3.2 | i | i | 64 | i | 0.066
O=C(Nc1ccc2oc(=O)ccc2c1)c1cc([N+](=O)[O-])ccc1N1CCOCC1 | i | -7.29 | i | i | i | i | 0.0311
O=[N+]([O-])/C=C\c1ccc(N2CCCC2)c(F)c1 | i | nt | i | i | i | i | 0.042
O=C(O)c1ccc(OCCn2ccnc2)cc1 | i | i | i | i | i | i | i
Cc1ccc(NC(=O)NCc2ccccn2)cc1 | i | i | i | i | i | i | nt
COc1cc(C2C(C#N)=C(N)Oc3cc(N(C)C)ccc32)cc2c1OCO2 (centres undefined) | i | nt | i | i | i | i | 0.0576
Cc1cc(C(=O)CN2C(=O)NC(c3ccccc3)(c3ccccc3)C2=O)c(C)n1Cc1ccco1 | i | nt | i | i | i | i | nt
